Results: ChEMBL document CHEMBL4602713, “Quantitative Proteomics Reveals Cellular Off-Targets of a DDR1 Inhibitor” (ACS Med Chem Lett, 2020)
The source made the active and inactive calls. The calls are words filed in the database; no cut-off is given here.

Columns and labels:
[1] = Drug localization in cellular membrane of human H1299 cells conjugated with TAMRA-N3 incubated for 2 to 6 hrs followed by compound washout twice with PBS buffer to remove excess compound and further irradiated with UV-light for 20 mins by Hoechst staining based confocal microscopy; format: ADME, cell membranes; details: nci-h1299
How it was run: (§1)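 H1299 cells were incubated with the probe, with or without excess parent inhibitor, then UV cross-linked. Cells were fixed, permeabilised, clicked to TAMRA-N3 and imaged by confocal microscopy with nuclear staining and DIC. Negative control samples were included.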

[2] = target: T1, Epithelial discoidin domain-containing receptor 1 (Homo sapiens, UniProt Q08345); assay: Binding affinity to DDR1 in TAMRA-N3 conjugated human […] cell lysate assessed as labeling band formation at 1 to 2 uM incubated for 1 to 3 hrs followed irradiation with UV-light at 365 nm for 20 mins by gel fluorescence scanning analysis
T1 sequence (Q08345 whole entry, the tested form may be a part): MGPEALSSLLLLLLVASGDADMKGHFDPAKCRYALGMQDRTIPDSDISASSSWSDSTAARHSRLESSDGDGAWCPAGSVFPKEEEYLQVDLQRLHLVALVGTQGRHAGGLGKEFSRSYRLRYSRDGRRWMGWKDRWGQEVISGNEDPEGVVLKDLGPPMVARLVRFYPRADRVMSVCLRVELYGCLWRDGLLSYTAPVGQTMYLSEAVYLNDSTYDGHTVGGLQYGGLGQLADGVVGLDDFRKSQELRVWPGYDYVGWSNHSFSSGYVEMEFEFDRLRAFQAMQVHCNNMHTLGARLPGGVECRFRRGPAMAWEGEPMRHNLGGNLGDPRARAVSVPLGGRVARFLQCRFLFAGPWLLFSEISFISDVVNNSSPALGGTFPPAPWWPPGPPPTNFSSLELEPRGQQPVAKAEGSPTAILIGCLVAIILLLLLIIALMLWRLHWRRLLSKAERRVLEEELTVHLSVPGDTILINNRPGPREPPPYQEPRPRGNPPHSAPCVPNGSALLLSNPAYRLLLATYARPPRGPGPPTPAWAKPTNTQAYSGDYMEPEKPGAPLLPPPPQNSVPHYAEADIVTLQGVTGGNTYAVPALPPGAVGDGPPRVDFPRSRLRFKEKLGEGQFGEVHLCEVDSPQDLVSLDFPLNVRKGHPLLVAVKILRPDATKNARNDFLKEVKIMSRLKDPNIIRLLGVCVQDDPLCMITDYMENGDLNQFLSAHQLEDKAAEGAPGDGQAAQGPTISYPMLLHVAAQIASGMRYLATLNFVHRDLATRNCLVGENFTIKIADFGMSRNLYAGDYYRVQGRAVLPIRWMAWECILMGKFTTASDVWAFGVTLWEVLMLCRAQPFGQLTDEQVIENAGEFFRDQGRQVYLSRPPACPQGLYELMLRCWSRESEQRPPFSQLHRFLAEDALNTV
How it was run: (§2)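 Live H1299 cells or H1299 lysate were incubated with the photoaffinity probe for 1–3 h, then irradiated at 365 nm for 20 min. Labelled proteins were clicked to TAMRA-N3, separated by SDS-PAGE and detected by in-gel fluorescence scanning.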

Cathepsin D [3] = target: T2, Cathepsin D (Homo sapiens, UniProt P07339); assay: (§3) Binding affinity to cathepsin D in TAMRA-N3 conjugated human […] cells assessed as fluorescence band formation with molecular weight of 30 kDa at 1 to 2 uM incubated for 2 hrs followed by compound washout to remove excess compound and further irradiated with UV-light at 365 nm for 20 mins by pull down assay; format: ADME
T2 sequence (P07339 65-162 limits assumed): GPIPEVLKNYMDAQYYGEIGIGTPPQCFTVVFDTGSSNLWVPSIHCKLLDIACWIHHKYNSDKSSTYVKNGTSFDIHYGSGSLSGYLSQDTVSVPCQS
T2 sequence (P07339 169-412 limits assumed): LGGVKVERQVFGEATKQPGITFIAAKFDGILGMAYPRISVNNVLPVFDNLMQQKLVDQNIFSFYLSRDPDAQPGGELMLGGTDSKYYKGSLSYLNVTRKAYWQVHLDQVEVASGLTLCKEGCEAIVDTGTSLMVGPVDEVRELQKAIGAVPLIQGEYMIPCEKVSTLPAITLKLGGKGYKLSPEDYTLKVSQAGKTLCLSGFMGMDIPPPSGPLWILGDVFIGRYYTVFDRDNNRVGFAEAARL
How it was run: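 Live H1299 cells were labelled with the photoaffinity probe and UV cross-linked. Labelled proteins were pulled down and detected by Western blot; CTSD was probed with an anti-CTSD antibody. The heavy chain of mature CTSD runs at ~33 kDa.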

[4] = target: T1, Epithelial discoidin domain-containing receptor 1; assay: as §3, with “DDR1” for “cathepsin D”, “110” for “30”
[5] = target: T1, Epithelial discoidin domain-containing receptor 1; assay: Binding affinity to DDR1 in TAMRA-N3 conjugated human […] cells assessed as labeling band formation at 1 to 2 uM incubated for 1 to 3 hrs followed irradiation with UV-light at 365 nm for 20 mins by gel fluorescence scanning analysis; how it was run: as §2
[6] = target: T1, Epithelial discoidin domain-containing receptor 1; assay: Inhibition of human GST-tagged DDR1 (440 to 876 residues) expressed in baculovirus expression system using fluorescein-Poly GAT as substrate incubated for 1 to 2 hrs in presence of ATP by TR-FRET assay
[7] = Drug localization in cytoplasm of human H1299 cells conjugated with TAMRA-N3 incubated for 2 to 6 hrs followed by compound washout twice with PBS buffer to remove excess compound and further irradiated with UV-light for 20 mins by Hoechst staining based confocal microscopy; format: ADME, subcellular; details: nci-h1299; how it was run: as §1
[8] = Drug distribution in human H1299 cells cytosol incubated for 4 hrs followed cellular conjugation with tetrazine-TAMRA immunofluorescence microscopy; format: ADME, subcellular, NCI-H1299
How it was run: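 Live H1299 cells were incubated with the TCO-bearing probe for 4 h, fixed, permeabilised and conjugated with tetrazine-TAMRA. After washing with fresh medium, cells were imaged by microscopy alongside anti-DDR1 immunofluorescence staining.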

Cathepsin D [9] = target: T2, Cathepsin D; assay: Inhibition of cathepsin D (unknown origin) at 50 to 200 uM
MDA-MB-231 = assay: Antiproliferative activity against human MDA-MB-231 cells overexpressing cathepsin D assessed as growth inhibition
SK-BR-3 = assay: Antiproliferative activity against human SKBR3 cells overexpressing cathepsin D assessed as growth inhibition
MCF7 = assay: Antiproliferative activity against human MCF7 cells overexpressing cathepsin D assessed as growth inhibition
Cathepsin D [10] = target: T2, Cathepsin D; assay: Binding affinity to cathepsin D in human H1299 cells assessed as increase in thermal stability of heavy chain at 10 uM incubated for 2 hrs followed by compound washout twice with PBS buffer to remove excess compound and further heated at 95 degree C for 10 mins by CETSA; format: ADME, cell-based; details: nci-h1299, 2 h
How it was run: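 For the cellular thermal shift assay, live H1299 cells were treated with compound or DMSO. The thermal stability of the mature CTSD heavy chain was then compared between the two.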

Cathepsin D [11] = target: T2, Cathepsin D; assay: Binding affinity to cathepsin D in human […] cells assessed as protein labeling at 0.5 to 1 uM pretreated with lysosomal neutralizing agent ammonium chloride for 30 mins followed by compound treatment by pull down based Western blot analysis; format: ADME, cell-based
How it was run: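 Live H1299 cells were first treated with 10 mM ammonium chloride for 30 min to neutralise lysosomes. Probe labelling followed, with pull-down and Western blot for CTSD.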

Cathepsin D [12] = target: T2, Cathepsin D; assay: Binding affinity to cathepsin D in SILAC labeled human H1299 cells assessed as labeling of heavy chain incubated for 3 hrs in presence of excess parent compound followed by compound washout twice with PBS buffer to remove excess compound and further irradiated with UV-light at 365 nm for 20 mins by LC-MS/MS analysis; format: ADME, cell-based; design: dose or concentration left out as unconfirmed; details: nci-h1299, 3 h
How it was run: (§4)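 SILAC-labelled H1299 cells were treated with the photoaffinity probe for 2–4 h and then UV-irradiated. Labelled proteomes were clicked to biotin-N3, enriched, digested and analysed by LC-MS/MS. Controls (excess parent inhibitor or DMSO) were run in parallel. Biological triplicates were performed, and hits were filtered by SILAC ratios.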

[13] = target: T3, Catechol O-methyltransferase (Homo sapiens, UniProt P21964); assay: Binding affinity to COMT in SILAC labeled human H1299 cells incubated for 3 hrs followed by compound washout twice with PBS buffer to remove excess compound and further irradiated with UV-light at 365 nm for 20 mins by LC-MS/MS analysis; format: ADME, cell-based; design: dose or concentration left out as unconfirmed; details: nci-h1299, 3 h; how it was run: as §4
T3 sequence (P21964 whole entry): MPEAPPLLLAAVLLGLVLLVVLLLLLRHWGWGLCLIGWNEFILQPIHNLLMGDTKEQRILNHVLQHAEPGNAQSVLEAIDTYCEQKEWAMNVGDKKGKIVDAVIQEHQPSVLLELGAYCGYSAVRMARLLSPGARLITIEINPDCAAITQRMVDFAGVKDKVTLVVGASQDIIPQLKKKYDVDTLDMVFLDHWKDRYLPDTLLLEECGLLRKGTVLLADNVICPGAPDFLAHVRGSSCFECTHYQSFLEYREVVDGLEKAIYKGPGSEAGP

Protein GPR107 = Protein GPR107 (Homo sapiens, UniProt Q5VW38); assay: Binding affinity to GPR107 in SILAC labeled human H1299 cells incubated for 3 hrs followed by compound washout twice with PBS buffer to remove excess compound and further irradiated with UV-light at 365 nm for 20 mins by LC-MS/MS analysis; format: ADME, cell-based; design: dose or concentration left out as unconfirmed; details: nci-h1299, 3 h; how it was run: as §4
Chain of Protein GPR107 (Q5VW38 whole entry): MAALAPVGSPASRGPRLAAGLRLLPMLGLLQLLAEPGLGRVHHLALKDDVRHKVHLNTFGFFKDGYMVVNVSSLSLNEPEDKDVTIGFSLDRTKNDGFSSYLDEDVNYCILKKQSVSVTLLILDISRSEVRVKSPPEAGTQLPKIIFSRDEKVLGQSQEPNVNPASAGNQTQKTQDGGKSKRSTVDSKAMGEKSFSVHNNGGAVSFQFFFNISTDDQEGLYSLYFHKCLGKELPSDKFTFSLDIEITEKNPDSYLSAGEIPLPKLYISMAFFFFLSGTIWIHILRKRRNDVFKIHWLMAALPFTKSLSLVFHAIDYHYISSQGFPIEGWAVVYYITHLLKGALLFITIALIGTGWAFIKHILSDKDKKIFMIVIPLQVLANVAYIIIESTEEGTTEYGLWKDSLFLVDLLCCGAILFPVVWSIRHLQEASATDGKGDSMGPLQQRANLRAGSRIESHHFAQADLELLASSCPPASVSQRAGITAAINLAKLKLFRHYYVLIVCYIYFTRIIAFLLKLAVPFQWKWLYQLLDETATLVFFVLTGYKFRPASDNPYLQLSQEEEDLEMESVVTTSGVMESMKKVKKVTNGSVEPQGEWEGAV

Cathepsin D [14] = target: T2, Cathepsin D; assay: Binding affinity to cathepsin D in SILAC labeled human H1299 cells incubated for 3 hrs followed by compound washout twice with PBS buffer to remove excess compound and further irradiated with UV-light at 365 nm for 20 mins by LC-MS/MS analysis; format: cell-based; design: dose or concentration left out as unconfirmed; details: nci-h1299, 3 h; how it was run: as §4

Compound | Drug uptake [1] | Activity [2] | Activity (Cathepsin D [3]) | Activity [4] | Activity [5] | IC50 [6] [µM] | Drug uptake [7] | Drug uptake [8] | inhibition (INH) (Cathepsin D [9]) | IC50 (MDA-MB-231) [µM] | IC50 (SK-BR-3) [µM] | IC50 (MCF7) [µM] | Activity (Cathepsin D [10]) | Activity (Cathepsin D [11]) | Activity (Cathepsin D [12]) | Activity [13] | Activity (Protein GPR107) | Activity (Cathepsin D [14])
C#CCCC1(CCN2CCN(Cc3cc(NC(=O)c4ccc5c(c4)CN(c4cncnc4)CC5C)cc(C(F)(F)F)c3)CC2)N=N1 (stereo unspecified) | Active | Active | Active | Active | Active | 0.577 | Active | – | – | – | – | – | – | – | – | – | – | –
CC1CN(c2cncnc2)Cc2cc(C(=O)Nc3cc(CN4CCN(CCC(=O)NCCCNC(=O)OC5CC/C=C/CCC5)CC4)cc(C(F)(F)F)c3)ccc21 (stereo unspecified) | – | – | – | – | – | 0.397 | – | Active | – | – | – | – | – | – | – | – | – | –
CC1CN(c2cncnc2)Cc2cc(C(=O)Nc3cc(CN4CCN(C)CC4)cc(C(F)(F)F)c3)ccc21 (stereo unspecified) | – | – | – | – | – | – | – | – | Active | 6.99 | 6.62 | 3.38 | Active | – | – | – | – | –
C#CCCC1(CC(=O)N2CCN(Cc3cc(NC(=O)c4ccc5c(c4)CN(c4cncnc4)CC5C)cc(C(F)(F)F)c3)CC2)N=N1 (stereo unspecified) | Active | Active | Active | Active | Active | 0.259 | Active | – | – | – | – | – | – | Not Active | Active | Active | Active | Active
